The text below walks through data of ChEMBL document CHEMBL1133528, “Syntheses of 4'-C-ethynyl-beta-D-arabino- and 4'-C-ethynyl-2'-deoxy-beta-D-ribo-pentofuranosylpyrimidines and -purines and evaluation of their anti-HIV activity” (J Med Chem, 2000).

The test system of one assay is MT4. Nature of the assay: Tested in vitro against MT-4 cells using MTT assay. The note with it: Homo sapiens. The class given is functional. Put shortly:
(§1)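 MT-4 cells (2 × 10⁴/mL) infected with 100 TCID₅₀ HIV-1_LAI, grown with drug dilution series 7 days at 37 °C. MTT added, 2 h at 37 °C, formazan dissolved in acidified 2-propanol with 4% Triton X-100, absorbance at 570 nm. Triplicates. EC₅₀ is concentration suppressing HIV-1 replication by 50%. SI calculated as CC₅₀/EC₅₀.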
In general terms: Tetrazolium dyes change colour on reduction, which living cells bring about.

In assay [1] the test system is HeLa. Nature of the assay: (§2) Tested in vitro against HIV-1 104pre from HeLa-CD4-[…]-beta gal-cells using MAGI assay. Format: functional, cell-based. The conditions noted are these: Homo sapiens. Put shortly:
(§3)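 HeLa-CD4-LTR-β-gal indicator cells seeded at 10⁴ cells/well, cultured 24 h, then exposed to HIV-1_104pre at 30 TCID₅₀ for 2 h at 37 °C. Drug series added 2 h before or 2 h after virus, kept present without washing. At 48 h cells fixed (1% formaldehyde, 0.2% glutaraldehyde in PBS), X-Gal stained, blue infected cells counted under microscope.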

Assay [2] concerns the target Human immunodeficiency virus type 1 reverse transcriptase (Human immunodeficiency virus 1) (UniProt Q72547). Nature of the assay: Selectivity index expressed as CC50/EC50. Format: functional. Put shortly:
as §1

Assay [3] has as its system HeLa. The assay is described as §2. Format: functional, cell-based, human immunodefficiency virus type 1. The note with it: Homo sapiens. The gist of the method: as §3

The term CC50 denotes the concentration giving 50% cytotoxicity. Lower therefore signals greater toxicity to the cells. What is called EC50 is the midpoint of the concentration-response curve. Low values mean a more potent agent, high ones a less potent agent.

Structures are written as SMILES. Where only a bound is given, the exact number is not on record here.

Regarding `C#C[C@]1(CO)O[C@@H](n2cc(C)c(=O)[nH]c2=O)C[C@@H]1O`, the 50% cytotoxic concentration (CC50) in the assay on MT4 is > 380000 nM. The molecule further displayed an EC50 with HeLa [1] of 400 nM. For the same molecule, the SI in assay [2] is > 623.
As for `C#C[C@]1(CO)O[C@@H](n2cc(F)c(N)nc2=O)C[C@@H]1O`, in the assay with MT4, the CC50 is > 100000 nM. The same molecule showed an EC50 with HeLa [1] of 2 nM. In assay [2], the SI is > 3330.
For `C#C[C@]1(CO)O[C@@H](n2cc(Br)c(=O)[nH]c2=O)C[C@@H]1O`, in the assay with MT4, the CC50 was > 100000 nM. For the same molecule, the SI in assay [2] was > 44.
Turning to `C#C[C@]1(CO)O[C@@H](n2cc(Cl)c(N)nc2=O)C[C@@H]1O`, the CC50 in the assay with MT4 was > 100000 nM.
As for `C#C[C@]1(CO)O[C@@H](n2cnc3cncnc32)C[C@@H]1O`, in the assay with MT4, the CC50 was > 380000 nM. This molecule also displayed a half-maximal effective concentration (EC50) in the assay with HeLa [1] of 132000 nM. For the same molecule, the SI in assay [2] was > 3.2.
The corresponding values for `C#C[C@]1(CO)O[C@@H](n2cnc3c(N)ncnc32)C[C@@H]1O` are 11700 nM, 6.8 nM and 975.
On to `C#C[C@]1(CO)O[C@@H](n2cc(F)c(=O)[nH]c2=O)C[C@@H]1O`, for which, in the assay with MT4, the 50% cytotoxic concentration (CC50) is 3400 nM.
For `C#C[C@]1(CO)O[C@@H](n2cc(I)c(=O)[nH]c2=O)C[C@@H]1O`, in the assay with MT4, the CC50 is > 260000 nM. The same molecule gave a concentration giving a half-maximal response (EC50) in the assay with HeLa [1] of 360 nM. In assay [2], the SI was > 765.
In the case of `Cc1cn([C@H]2C[C@H](N=[N+]=[N-])[C@@H](CO)O2)c(=O)[nH]c1=O` [ZIDOVUDINE], in the assay on MT4, the CC50 was > 100000 nM. This molecule also yielded an EC50 with HeLa [1] of 2 nM. In addition, the SI in assay [2] is > 2630.
As to `C#C[C@]1(CO)O[C@@H](n2cc(CC)c(=O)[nH]c2=O)C[C@@H]1O`, in the assay on MT4, the CC50 was > 360000 nM.
On to `C#C[C@]1(CO)O[C@@H](n2cnc3c(N)nc(N)nc32)C[C@@H]1O`, for which the CC50 in the assay on MT4 is 820 nM. For the same molecule, a half-maximal effect with HeLa [1] (EC50) was put at 1.9 nM. In addition, the SI in assay [2] came to 2730.
In the assay on MT4, `C#C[C@]1(CO)O[C@@H](n2cc(Cl)c(=O)[nH]c2=O)C[C@@H]1O` showed a CC50 of 81700 nM. For the same molecule, in assay [2], the SI stood at 13.6.
For `C#C[C@]1(CO)O[C@@H](n2cc(Br)c(N)nc2=O)C[C@@H]1O`, the CC50 in the assay with MT4 was > 100000 nM.
In turn, `C#C[C@]1(CO)O[C@@H](n2cnc3c(=O)[nH]c(N)nc32)C[C@@H]1O` gave a CC50 in the assay on MT4 of 1500 nM. The molecule also registered an SI in assay [2] of 1070. The molecule also showed an EC50 in the assay with HeLa [3] of 7.1 nM.
The molecule `C#C[C@]1(CO)O[C@@H](n2cnc3c(O)ncnc32)C[C@@H]1O` registered a CC50 in the assay with MT4 of 216000 nM. Further, the half-maximal effective concentration (EC50) with HeLa [1] was 830 nM. Also, the SI in assay [2] amounted to 14.4.
Regarding `C#C[C@]1(CO)O[C@@H](n2cc(C)c(N)nc2=O)C[C@@H]1O`, the half-maximal cytotoxic concentration (CC50) in the assay on MT4 stood at 700 nM. The same molecule showed an EC50 with HeLa [1] of 5.7 nM. The molecule further registered an SI in assay [2] of 63.
For `C#C[C@]1(CO)O[C@@H](n2cc(I)c(N)nc2=O)C[C@@H]1O`, the CC50 in the assay with MT4 is > 100000 nM.
With `C#C[C@]1(CO)O[C@@H](n2ccc(N)nc2=O)C[C@@H]1O`, the midpoint of the response in the assay on HeLa [1], the EC50, lay at 0.96 nM. In assay [2], this molecule returned an SI of 192.
With `C#C[C@]1(CO)O[C@@H](n2ccc(=O)[nH]c2=O)C[C@@H]1O`, the CC50 in the assay with MT4 was > 100000 nM.
